Consider 14 compounds from PubChem BioAssay AID2611 (Broad Institute, 2010).

For the experiment, the system named is BJeLR fibroblasts viability, Alamar Blue fluorescence, 48 h. Put plainly: cytotoxicity toward RAS-dependent BJ-TERT fibroblasts, dose response, cell-based, alamar blue fluorescence, powder samples (AID 2611). In short, it runs like this: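 Read-out: viable cell number from alamar blue conversion signal. Compound dosing: twofold serial dilution series, 0.01 to 5.33 µg/mL compound. Times: 48 h compound exposure, then ~16 h alamar blue incubation. Measured by: Alamar blue fluorescence, excitation 544 nm, emission 590 nm.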
As for `COc1ccc(N(C(=O)CCl)C(C(=O)NCCc2ccccc2)c2cccs2)cc1Cl` (centres undefined), the EC50 was 2.43 µM.

Consider `COc1ccc(N(C(=O)CCl)C(C(=O)NCCc2ccccc2)c2cccs2)cc1` (centres undefined), for which the EC50 was 2.26 µM.

Turning to `COc1ccc(C(C(=O)NC2CCCCC2)N(C(=O)CCl)c2ccc(C)cc2)cc1` (centres undefined), the EC50 was 7.65 µM.

Consider `COc1cccc(N(C(=O)CCl)C(C(=O)NCCc2ccccc2)c2cccs2)c1` (centres undefined), for which the concentration for a half-maximal effect (EC50) is 3.2 µM.

In the case of `CCOc1ccc(Nc2nc(N)nc(CCl)n2)cc1`, the EC50 was 2.89 µM.

Regarding `COc1ccc(C(C(=O)NC2CCCCC2)N(C(=O)CCl)c2cccc(Cl)c2)cc1` (centres undefined), the EC50 is 3.36 µM.

Turning to `COc1ccc(CN(CCC(c2ccccc2)c2ccc(OC(C)C)cc2)C(=O)CCl)cc1OC` (centres undefined), the EC50 was 2.71 µM.

On to `CCCCCCCN(C(=O)CCl)c1cccc(C)c1`, for which the EC50 was 5.74 µM.

On to `Cc1ccc(N(C(=O)CCl)C(C(=O)NC2CCCCC2)c2cccnc2)cc1C` (centres undefined), for which the EC50 was 2.27 µM.

As to `COC(=O)[C@@H]1Cc2c([nH]c3ccccc23)C(C)(C)N1C(=O)CCl`, the half-maximal effective concentration (EC50) was 6.2 µM.

In the case of `Nc1nc(CCl)nc(Nc2ccc3ccccc3c2)n1`, the EC50 is 2.06 µM.

For the compound `C=CCOc1ccccc1CN(C(=O)CCl)c1ccc2c(c1)OCO2`, the EC50 was 18.6 µM.

For `O=C(CCl)N=c1sccn1Cc1ccccc1Cl`, the EC50 is 12.1 µM.

Consider `Cc1ccc(C2CC(c3cccs3)=NN2C(=O)CCl)cc1` (centres undefined), for which the EC50 is 4.62 µM.
